From ChEMBL document CHEMBL1144783, “Novel bisbenzimidazoles with antileishmanial effectiveness” (Bioorg Med Chem Lett, 2008)

Columns and labels:
Leishmania donovani = assay: Antileishmanial activity against Leishmania donovani by Alamar blue assay; type: functional, organism-based
How it was run: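 L. donovani promastigotes at 2×10^6 cells/ml, 96-well format. Compounds dissolved in DMSO (2 mg ml⁻¹ stock), diluted in culture medium to final concentrations; matching DMSO dilutions as controls. Incubation 72 h at 26 °C; growth read by Alamar blue.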

[1] = system: Trypanosoma brucei rhodesiense; assay: […] rhodesiense STIB 900 after 3 days; type: functional, organism-based; conditions: STIB 900, 72 h
How it was run: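 Bloodstream-form trypomastigotes, 8×10^3 per well in 100 μl medium, 96-well plates. Incubated 3 days, then resazurin added and fluorescence read after a further 24 h at 37 °C to gauge parasite growth. IC50 reported.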

Vero = assay: Cytotoxicity against african green monkey Vero cells by neutral red assay; type: cell-based; conditions: Chlorocebus sabaeus
Pneumocystis carinii = assay: Antileishmanial activity against Pneumocystis carinii; type: functional, organism-based

Compound	IC90 (Leishmania donovani) [µM]	IC50 [1] [µM]	IC50 (Vero) [µM]	IC50 (Leishmania donovani) [µM]	IC50 (Pneumocystis carinii) [µM]
N=C(N)c1ccc(OCCCCCOc2ccc(C(=N)N)cc2)cc1 [PENTAMIDINE]	9.8	0.05	> 100	–	–
c1ccc2[nH]c(-c3ccc(OCCCCCCCOc4ccc(-c5nc6ccccc6[nH]5)cc4)cc3)nc2c1	56.2	> 60	46.1	13.6	> 100
c1ccc2[nH]c(-c3ccc(OCCCCCOc4ccc(-c5nc6ccccc6[nH]5)cc4)cc3)nc2c1	3.1	> 60	28.7	1.4	54.1
c1ccc2[nH]c(-c3ccc(OCCCOc4ccc(-c5nc6ccccc6[nH]5)cc4)cc3)nc2c1	3.3	> 60	27.2	1.5	10.2
c1ccc2[nH]c(-c3ccc(OCCCCOc4ccc(-c5nc6ccccc6[nH]5)cc4)cc3)nc2c1	12.9	> 60	> 100	4.9	169
c1cc(OCCCCCOc2cccc(-c3nc4ccccc4[nH]3)c2)cc(-c2nc3ccccc3[nH]2)c1	45.1	0.85	12.3	10.3	5.2
c1ccc2[nH]c(-c3ccc(OCCCCCCOc4ccc(-c5nc6ccccc6[nH]5)cc4)cc3)nc2c1	53.8	> 60	27.9	11.8	> 100
